A selection: hits, their analogues and other compounds. The true share with any hit is near 1.6%.
TCR CD3 inh = inhibitors of human TCR-CD3 interaction, primary screen, biochemical, fluorescence, TAMRA-labeled TCR probe. T-cell receptor (TCR). inhibition, % at 9.4 µM. 0.37% of 360,000 active. AID 651800, 2012;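 note: recombinant mutant TCR 2C K166C tagged with TAMRA read by polarization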
HTRA1 inhibitor = HTRA1 serine protease inhibitors, primary screen, biochemical, fluorescence polarization, HTS. 0.5% of 340,000 active. Q92743. recombinant HTRA1, FP-rhodamine activity-based probe. inhibition, % at 5.96 µM; in the data active = inhibition above about 36%
SIAE primary = human SIAE inhibitors, primary screen, biochemical, fluorescence polarization, FP-Rh probe, 1536-well HTS; SIAE FP-Rh probe binding; inhibition, % at 9.66 µM; AID 1053197, 2014; 0.69% of 370,000 active; Sialate O-acetylesterase (Homo sapiens), Q9HAT2;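 active = inhibition above a cutoff: mean of compounds within the control limits plus 3 SD of those, cut at about 17% in these data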
mABHD4 FP = ABHD4 inhibitors, primary screen, biochemical, fluorescence polarization, mouse; 0.54% of 370,000 active; purified mABHD4, FP-Rh probe fluorescence polarization; (Lyso)-N-acylphosphatidylethanolamine lipase (Mus musculus), Q8VD66; inhibition, % at 8.92 µM;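 active = inhibition exceeding the mean over every tested compound plus 3 SD, cut at about 30% in these data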
Target sequence (Q8VD66 whole entry, looked up): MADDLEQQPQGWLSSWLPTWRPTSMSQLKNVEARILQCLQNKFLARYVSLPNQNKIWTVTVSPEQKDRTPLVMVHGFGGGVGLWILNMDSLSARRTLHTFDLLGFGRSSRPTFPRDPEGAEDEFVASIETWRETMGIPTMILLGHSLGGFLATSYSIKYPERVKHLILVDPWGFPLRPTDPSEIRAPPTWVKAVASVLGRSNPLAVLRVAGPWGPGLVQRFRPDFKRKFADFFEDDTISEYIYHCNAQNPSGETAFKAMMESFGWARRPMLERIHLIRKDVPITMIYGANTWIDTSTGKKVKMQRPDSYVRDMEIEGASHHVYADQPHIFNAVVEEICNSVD
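Assay system: wild-type mouse ABHD4 protein; compound: single nominal dose of 8.92 µM, 0.89% DMSO final; schedule: 45 min + 60 min at 25 °C; measured by: FP readout, ex 525 nm / em 598 nm; evaluation: % inhibition of FP-Rh probe binding versus controls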
DAGLB inh = DAGLB lipase inhibitors, primary screen, biochemical, fluorescence, HTS. HEK293T DAGLB membrane lysate, EnzChek fluorogenic substrate. inhibition, % at 5.17 µM. 0.059% of 340,000 active. AID 504411, 2011; in the data active = inhibition above about 34%
BSA TAMRA ctr = compounds interfering with TAMRA-BSA probe, counter-screen for TCR-CD3 interaction inhibitor project, biochemical, fluorescence, TAMRA-labeled BSA; shares compounds with TCR CD3 inh; TAMRA-labeled BSA probe fluorescence counterscreen; inhibition, % at 9.4 µM; 10% of 1,200 active; AID 652035, 2013; in the data active = inhibition above about 23%
TCR-CD3 conf = TCR-CD3 interaction inhibitors, retest, confirmation, biochemical, fluorescence, TAMRA-labeled TCR probe. shares compounds with TCR CD3 inh. TAMRA-labeled TCR probe fluorescence binding assay. inhibition, % at 9.4 µM. 48% of 1,200 active. AID 652036, 2013
Large screens that a line does not name were inactive (follow-up assays come after a bar, where shown). Cut-off read from the data, not from the text of the source, unless noted: active = inhibition above about 19%; inactive = the rest.

O=C(OC12CCCN(C1)/C(=C/c1cccc(Cl)c1)C2)c1cccc(F)c1 (stereo not drawn)	none (no result: TCR CD3 inh, HTRA1 inhibitor, DAGLB inh)
C/C(=N\N=C1\NC(=O)CC(C(=O)O)S1)c1ccc(F)cc1 (stereo not drawn)	none
CCc1ccc(-n2ncc(Cl)c(Oc3ccc(OC)cc3)c2=O)cc1	none (no result: TCR CD3 inh, HTRA1 inhibitor, DAGLB inh)
Cc1cc2oc3ccc(NCCCn4ccnc4)cc3c(=O)c2cc1C	TCR CD3 inh 35 | BSA TAMRA ctr inactive | TCR-CD3 conf 20
Cc1cccc(-n2c(O)c(/C=N/NC(=O)c3ccccc3Cl)c3ccccc3c2=O)n1	TCR CD3 inh 28 | BSA TAMRA ctr inactive | TCR-CD3 conf 37
COc1ccc(CCNC(=O)Nc2ccc3c(c2)[C@]2(CC(=O)N(CC(C)C)C2c2ccccc2)C(=O)N3C)cc1OC (stereo partly drawn)	none (no result: TCR CD3 inh, HTRA1 inhibitor, DAGLB inh)
O=C(Nc1ccc(S(=O)(=O)Nc2nccs2)cc1)c1nn(-c2ccccc2)ccc1=O	TCR CD3 inh 20 | BSA TAMRA ctr inactive | TCR-CD3 conf 22
S=c1[nH]nc(-c2cc(-c3ccccc3)n[nH]2)n1N=Cc1c[nH]c2ccccc12	none (no result: TCR CD3 inh, HTRA1 inhibitor, DAGLB inh)
O=C(NNC(=S)Nc1ccccc1)NNC(=S)Nc1ccccc1	TCR CD3 inh 30 | BSA TAMRA ctr inactive | TCR-CD3 conf inactive
COc1ccc(-n2c(SCC(=O)NC3CCCCCC3)nnc2-c2ccncc2)cc1	none (no result: TCR CD3 inh, HTRA1 inhibitor, DAGLB inh)
COC1=CC(C)C2CC3OC(=O)CC4C(C)=C(OC)C(=O)C(C2(C)C1=O)C34C (stereo not drawn)	none (no result: HTRA1 inhibitor, DAGLB inh)
CCn1c2c(n(C(C)=O)c1=O)C[C@@H](c1ccccc1)[C@@H](C)[C@@H](C(=O)N1CCCC1)C2	none (no result: HTRA1 inhibitor, DAGLB inh)
CCOC(=O)N1CCN(C(=O)c2ccc3c(SCC(=O)O)c4c(nc3c2)CCCC4)CC1	none (no result: TCR CD3 inh, SIAE primary, mABHD4 FP)
NC(=O)c1nsc(C(=O)N(CC(=O)NCc2ccccc2)c2ccc(F)cc2)c1N	TCR CD3 inh 36 | BSA TAMRA ctr inactive | TCR-CD3 conf inactive
CC(=O)c1c(C)[nH]c(C(=O)OCc2nnc(-c3ccc([N+](=O)[O-])cc3)o2)c1C	TCR CD3 inh 26 | BSA TAMRA ctr inactive | TCR-CD3 conf inactive
CCN(CC)CCC(c1cc(OC)c(OC)c(OC)c1)c1c(OC)cc(OC)c2ccc(=O)oc12 (stereo not drawn)	TCR CD3 inh 96 | BSA TAMRA ctr inactive | TCR-CD3 conf inactive
CCOCCCNC(=O)C1CCN(S(=O)(=O)c2cc3c(cc2Br)CCN3C(=O)CC)CC1	none (no result: TCR CD3 inh, HTRA1 inhibitor, DAGLB inh)
CN(C)/C=C1\SC(=S)N(c2ccc(Br)cc2)C1=O	TCR CD3 inh 30 | BSA TAMRA ctr 90 | TCR-CD3 conf 76
C[C@H]1Cn2cnc(C(=O)N(C)Cc3ccccc3)c2C(=O)N1	none (no result: HTRA1 inhibitor, DAGLB inh)
Oc1ccc(Br)cc1/C=N/n1c(COc2ccccc2)n[nH]c1=S	TCR CD3 inh 20 | BSA TAMRA ctr inactive | TCR-CD3 conf inactive
O=[N+]([O-])c1cc([N+](=O)[O-])c2nonc2c1Nc1ccccc1O	none
COc1ccccc1N(C)S(=O)(=O)c1ccc(C(=O)OCC(=O)c2c[nH]c3ccccc23)cc1	TCR CD3 inh 20 | BSA TAMRA ctr inactive | TCR-CD3 conf inactive
CN1CCN(C(c2ccc(F)cc2)c2ccc3cccnc3c2O)CC1 (stereo not drawn)	none (no result: TCR CD3 inh, SIAE primary, mABHD4 FP)
O=C(O)c1ccc(/C=N/O)cc1	TCR CD3 inh 19 | BSA TAMRA ctr inactive | TCR-CD3 conf inactive
N#Cc1cccc(OC[C@@H](O)CN2CCC(C(O)(c3ccccc3)c3ccccc3)CC2)c1	none (no result: TCR CD3 inh, HTRA1 inhibitor, DAGLB inh)
Cc1nc2ccccc2n1CC(=O)c1ccc(O)c(O)c1	TCR CD3 inh 45 | BSA TAMRA ctr inactive | TCR-CD3 conf 37
N#CCC(=O)Nc1ccc(C(=O)OCC(=O)Nc2cc(-c3ccccc3)nn2-c2ccccc2)cc1	TCR CD3 inh 52 | BSA TAMRA ctr inactive | TCR-CD3 conf 21
Cc1ccc(S(=O)(=O)N2CCCC2C(c2ccccc2O)c2cn(C)c3ccccc23)cc1 (stereo not drawn)	none (no result: TCR CD3 inh, HTRA1 inhibitor, DAGLB inh)
COc1ccc2cc3cc(C(=O)Nc4ccc(F)cc4)sc3nc2c1	none (no result: TCR CD3 inh, HTRA1 inhibitor, DAGLB inh)
O=C(O)C1CC=CCC1C(=O)N1CCN(c2nc(-c3ccccc3Cl)c3cc(Br)ccc3n2)CC1 (stereo not drawn)	TCR CD3 inh 52 | BSA TAMRA ctr inactive | TCR-CD3 conf inactive
COc1ccc(C(=O)Nc2ccc(Cl)c(S(=O)(=O)Nc3ccccc3OC)c2)cc1	none
